Source: PubChem
In the library only some 1.8% were active in any assay of this set; here they are far more common.
Gli-Sufu block: blocks Gli-Sufu signaling in a luciferase reporter; hit rate 0.74% among 340,000; AID 588413; Sufu-KO-LIGHT fibroblasts, Gli luciferase reporter luminescence; inhibition, % at 5 µM;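 active means inhibition above about 55%, limit read from the data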
697 NFkB inh: lowers PMA/ionomycin-induced NF-kB signal in 697 B cells; 697 B-cell NF-kB luciferase reporter, 16 h; AID 435022; hit rate 0.33% among 330,000; inhibition, % at 4 µM; in the data active means inhibition above about 35%
H9c2 TAG inh: reduces triacylglycerol accumulation in H9c2 cells | Nile Red lipid (TAG) fluorescence; cells loaded with 200 µM oleic acid | inhibition, % at 12.5 µM | hit rate 0.66% among 230,000 | AID 651582;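 active means pattern-corrected inhibition of lipid staining of at least 50% with the nuclear-stain viability signal not falling by more than 50%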
Jurkat NFkB inh: lowers PMA/ionomycin-induced NF-kB signal in Jurkat cells | inhibition, % at 4 µM | hit rate 0.53% among 330,000 | PMA/ionomycin-induced NF-kB luciferase reporter, luminescence | AID 435003; in the data active means inhibition above about 50%
Hep lipid drop: modulators of hepatic lipid droplet formation | inhibition, % at 6.5 µM | AID 1656 | AML12 mouse hepatocytes, oleate lipid droplets, BODIPY imaging | hit rate 0.4% among 240,000;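 active means lipid droplet intensity inhibited by at least 50%, with more than 500 cells counted; inconclusive means wells with under 300 cells, treated as cytotoxic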
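Test system: AML12 hepatocytes (mouse); reagent: oleate loading, 100 µM; dosing: one dose, 6.5 µM compound; incubation: overnight exposure; signal: fluorescence imaging, 20x objective, two fields per well; read-out basis: % inhibition of corrected integrated BODIPY droplet signal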
hiPSC survival: hiPSC single-cell survival enhancement; ATPlite luminescence; 100% = ROCK inhibitor wells, 0% = DMSO; survival enhancement, % at 20 µM; hit rate 0.044% among 360,000; in the data active means survival enhancement above about 18%;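 further: cells exposed to compounds for 16 hours before the ATP read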
Gli antag conf: confirmation of Gli-SUFU pathway antagonists; Sufu-KO-LIGHT cells, Gli luciferase reporter, luminescence; inhibition, % at 5 µM; hit rate 40% among 2,500; shares compounds with Gli-Sufu block;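 active means mean inhibition at 5 µM reaching about 45%, limit read from the data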
Gli cytotox: cytotoxicity counter-screen for Gli-SUFU antagonists; shares compounds with Gli-Sufu block; Sufu-KO-LIGHT cells cytotoxicity, ATP luminescence; cytotoxicity, % at 5 µM; hit rate 32% among 2,500; AID 651994;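 active means mean cytotoxicity at 5 µM above about 25%, limit read from the data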;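 further: cells exposed to compound overnight for roughly 16 to 18 hours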
Wnt3a counter: inhibits Wnt3a reporter, counter-screen for Gli-SUFU antagonists | Wnt-LIGHT cells, Wnt3a-driven luciferase reporter, luminescence | hit rate 20% among 2,500 | inhibition, % at 6.25 µM | shares compounds with Gli-Sufu block | AID 651995;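 active means mean inhibition above about 25%, limit read from the data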
Numbers stand for hits; i = inactive; ? = inconclusive; nt = no result given.

SMILES	Gli-Sufu block	697 NFkB inh	H9c2 TAG inh	Jurkat NFkB inh	Hep lipid drop	hiPSC survival	Gli antag conf	Gli cytotox	Wnt3a counter
O=C(C[C@@H]1C/C=C\C[C@H](NC(=O)OCC2c3ccccc3-c3ccccc32)C(=O)OC[C@H]2CCCN2C1=O)N[C@H](CO)Cc1ccccc1	67.7	i	i	i	nt	i	65.0	i	i
O=C(NCC1CCCO1)c1nn2c(C(F)(F)F)cc(-c3ccc(Br)o3)nc2c1Br (stereo not drawn)	56	i	nt	i	nt	i	i	i	i
C/C(=N\Nc1cccc2cccnc12)c1ccccc1O	i	i	nt	i	i	i	nt	nt	nt
CCOC(=O)c1c(NC(=O)c2ccccc2N(C)S(=O)(=O)c2ccccc2)sc2c1CCCC2	i	i	nt	i	i	i	i	i	i
Cc1ccc2[nH]c3c(N4CCc5ccccc5C4)ncnc3c2c1	73	i	i	i	nt	i	77	38	i
C/C(=N\NC(=O)c1nnn(-c2nonc2N)c1C(C)C)c1ccc2ccccc2c1	59.7	i	nt	i	i	i	i	27.5	i
Cc1ccc(C(=O)N/C(=C\c2ccc(-c3ccccc3[N+](=O)[O-])o2)C(=O)NCCCN(C)C)cc1	i	i	nt	i	i	i	nt	nt	nt
Cc1ccc(C)c(S(=O)(=O)NC2CCSC2=O)c1 (stereo not drawn)	i	i	i	i	nt	i	nt	nt	nt
Cc1ccc(NC(=O)CSc2n[nH]c(-c3ccco3)n2)c(C)c1	57	i	i	i	i	i	i	i	i
Cc1ccc(C(=O)Nc2ccc(-c3csc(C)n3)cc2)cc1	i	i	i	i	i	i	nt	nt	nt
CC1(C)NC(=O)N(CC(=O)OCC(=O)c2ccc(Br)s2)C1=O	i	i	i	i	nt	i	nt	nt	nt
O=C(O)c1ccc(N/N=C/c2ccc(-c3cc(Cl)ccc3Cl)o2)cc1	i	i	i	i	i	i	nt	nt	nt
COc1ccc(/C=N/NC(=O)c2nc(-c3ccccc3)n(-c3ccccc3)n2)c(O)c1	63	i	i	i	i	i	62	34	56
CCCCC(=NCCc1c(C)[nH]c2ccccc12)C1=C(O)CC(c2ccccc2)CC1=O (stereo not drawn)	i	i	i	i	i	i	nt	nt	nt
COc1ccccc1CNC(=O)C1CCCN(S(=O)(=O)c2cccs2)C1 (stereo not drawn)	i	i	nt	i	i	i	nt	nt	nt
Cc1[nH]c2ccccc2c1SCc1nnc(SCc2ccc(Cl)cc2)n1C	i	i	i	i	i	i	i	i	43
c1ccc(-c2c[n+]3c(n2-c2ccccc2)CCC3)cc1	60	i	i	i	i	i	69	i	i
CS(=O)(=O)c1ccc(C(=O)OCC(=O)NC(=O)C2CCCCC2)cc1[N+](=O)[O-]	65.1	i	i	i	i	i	i	i	i
COc1cc(C(=O)NCC(=O)N2CCN(S(=O)(=O)c3cc(C)ccc3C)CC2)cc(OC)c1OC	i	i	i	i	i	i	nt	nt	nt
Cc1ccc(S(=O)(=O)N2CCN(C(=O)c3ccc(S(=O)(=O)N4CCCC4)cc3)CC2)cc1	57	i	i	i	i	i	i	i	i
O=C(Nc1cccc(S(=O)(=O)NC2=NCCC2)c1)C1CC(=O)N(c2ccc3c(c2)OCCO3)C1 (stereo not drawn)	nt	i	i	i	i	i	nt	nt	nt
CCOC(=O)c1c(/N=C/N(C)C)sc(/C=N/Nc2ccccc2)c1-c1ccc(Cl)cc1	i	i	nt	i	i	i	nt	nt	nt
O=C(c1ccc(=O)[nH]c1)N1CCN(S(=O)(=O)c2ccc(Cl)cc2)CC1	i	i	nt	i	i	i	i	i	i
CCc1nnc(NC(=O)CCC(=O)NCC2CCCO2)s1 (stereo not drawn)	i	i	i	i	i	i	i	i	i
COc1cccc(OC)c1/C(O)=C(\C#N)c1nc2ccccc2[nH]1	i	i	nt	i	nt	i	i	i	i
SMILES	Gli-Sufu block	697 NFkB inh	H9c2 TAG inh	Jurkat NFkB inh	Hep lipid drop	hiPSC survival	Gli antag conf	Gli cytotox	Wnt3a counter
O=C1C(Cl)=C(N2CCCCC2)C(=O)N1c1ccccc1Cl	60	i	nt	i	i	i	i	i	i
Cc1csc(NC(=O)CCc2nc3ccccc3s2)n1	99.2	i	i	i	i	i	i	i	i
CC1CCN(Cc2ccc(-c3nnn(CC(=O)Nc4ccccc4Cl)n3)cc2)CC1	58	i	i	i	i	i	73	33	i
CC1(C)CC2(OC2c2ccccc2[N+](=O)[O-])C(=O)c2ccccc21 (stereo not drawn)	nt	nt	i	nt	nt	i	nt	nt	nt
O=C(CN1CCOc2ccccc21)N1CCN(c2cccc(Cl)c2)CC1	60.8	i	i	i	nt	i	i	i	i
O=C(O)CNC(=O)CC1S/C(=N/N=C2/NC(=O)CS2)NC1=O (stereo not drawn)	i	i	i	i	i	i	nt	nt	nt
C/C=C(\C)C(=O)Nc1cccc(C2=NOC3(C2)C[C@@H](C(N)=O)N(C(=O)c2cc([N+](=O)[O-])cc([N+](=O)[O-])c2C)C3)c1 (stereo partly drawn)	i	i	i	i	i	i	nt	nt	nt
CC(C)N(CCCNC(=O)c1nn(C)c2c1CS(=O)(=O)c1ccccc1-2)Cc1ccccc1	61.3	i	nt	i	i	i	i	i	i
O=C(N/N=C/C=C/c1ccccc1)c1n[nH]c2c1CCC2	i	i	nt	i	i	i	nt	nt	nt
CCOC(=O)c1cnc(Nc2nc3ccccc3o2)nc1CSc1ncccn1	i	i	nt	i	nt	nt	nt	nt	nt
COc1ccccc1NC(=O)COC(=O)C1CCN(/C=C/C(=O)C(F)(F)F)CC1	i	i	nt	i	i	i	nt	nt	nt
COc1cccc(CNC(=O)C(C)n2ccc3cc(S(=O)(=O)N4CCCCCC4)ccc32)c1 (stereo not drawn)	i	i	nt	i	i	i	nt	nt	nt
Cc1ccc2sc(NC(=O)C3CC3)nc2c1C	i	i	nt	i	i	i	nt	nt	nt
CCN(C1CCCCC1)S(=O)(=O)c1ccc(S(=O)(=O)NCCc2ccncc2)cc1	i	i	nt	i	nt	i	nt	nt	nt
O=C(Nc1ccc(OC(F)(F)F)cc1)C1CCCN(S(=O)(=O)c2cnc[nH]2)C1 (stereo not drawn)	i	i	nt	i	i	i	nt	nt	nt
CCOC(=O)c1c(NC(=O)C(=O)N/N=C/c2ccccc2OC)sc2c1CCCCC2	i	i	nt	i	i	i	nt	nt	nt
CC(=O)Nc1ccc(C(=O)NC2CCCC2)cc1	i	i	i	i	i	i	nt	nt	nt
CC(C)C[C@H](N)c1cn([C@@H](CCCCN)C(=O)N2CCNCC2)nn1	i	i	i	i	i	i	nt	nt	nt
COc1ccc(CNC(=O)CCCn2ccc3cc(S(=O)(=O)N4CCCC4)ccc32)cc1	59	i	nt	i	i	i	i	27	i
